Assay results from ChEMBL document CHEMBL4024748, “Development of Potent Type I Protein Arginine Methyltransferase (PRMT) Inhibitors of Leukemia Cell Proliferation” (J Med Chem, 2017).
The source made the active and inactive calls. The rule behind the calls is not given here.

Experiments:
[1] = target: Protein arginine N-methyltransferase 1 (Rattus norvegicus) (UniProt Q63009); assay: Non-competitive inhibition of rat His-tagged PRMT1 (11 to 353 residues) expressed in Escherichia coli BL21(DE3) in presence of varying concentrations of biotinylated H4 peptide (1 to 21 residues) substrate and fixed [3H]SAM concentration
Outline: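 Kinetic mode-of-action study using the radiolabel method with His6-rPRMT1(11–353). IC50 measured at varied peptide substrate or varied SAM concentrations, with the other component fixed. 15 min enzyme–compound preincubation, then 60 min reaction at RT with [3H]-SAM, Flashplate capture and Microbeta counting.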

MV4-11 [2] = assay: Antiproliferative activity against human MV4-11 cells assessed as decrease in cell viability measured at day 8 by Cell-Titer Glo assay; type: functional, cell-based; settings: MV4-11, 192 h
Outline: (§1)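 Cells kept at 37°C, 5% CO2, exposed to compound or DMSO control for 96 h. Viability read by CellTiter-Glo luminescence after 2 min shaking to lyse and 10 min at room temperature. Triplicate wells, normalised to control cells. For long-term growth, log-phase seeding densities; cells counted and replated to the starting density with fresh compound on days 4 and 8.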

MV4-11 [3] = assay: Downregulation of MEIS1 mRNA levels in human MV4-11 cells by qRT-PCR analysis; type: functional, cell-based
Outline: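 MV4-11 cells treated with compound. mRNA measured by SYBR Green qRT-PCR with B2M as internal control. Fold change from ΔΔCt. Samples run in triplicate, mean ± SD.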

MV4-11 [4] = assay: Cytotoxicity against human MV4-11 cells assessed as decrease in cell viability at 6.25 to 12.5 uM after 96 hrs by Cell-Titer Glo assay; type: functional, cell-based; outline: as §1
[5] = target: Protein arginine N-methyltransferase 6 (Homo sapiens, UniProt Q96LA8); assay: Inhibition of PRMT6 in human MV411 cells assessed as reduction in H3R2me2a levels after 48 hrs by Western blot analysis; type: cell-based
Outline: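 MV4-11 cells (37°C, 5% CO2) exposed to compound for 48 h across a range of doses. Histone H3R2 asymmetric dimethylation read by western blot. Membranes blocked in 5% milk/PBST, primary antibody overnight at 4°C, then 1:10000 HRP donkey anti-rabbit secondary for 1 h.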

[6] = target: Histone-lysine N-methyltransferase EHMT2 (Homo sapiens) (UniProt Q96KQ7); assay: Inhibition of G9a (unknown origin) at 100 uM incubated for 15 mins followed by substrate addition measured after 60 mins by AlphaLisa method
Outline: (§2)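 AlphaLISA. Enzyme and substrate in 1x assay buffer, compound at 1% DMSO final. Enzyme preincubated with compound 15 min at room temperature, then substrate added. Reaction 60 min at room temperature, then bead mix added and incubated 60 min under subdued light before signal read.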

[7] = target: N-lysine methyltransferase SMYD2 (Homo sapiens) (UniProt Q9NRG4); assay: Inhibition of SMYD2 (unknown origin) at 50 uM incubated for 15 mins followed by substrate addition measured after 240 mins by AlphaLisa method
Outline: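 SMYD2 AlphaLISA at 50 and 100 µM compound, 1% DMSO final. Enzyme preincubated 15 min at RT, then substrate added and reacted 240 min at RT. Bead mix added and incubated 60 min at RT in subdued light before reading.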

[8] = target: Histone-arginine methyltransferase CARM1 (Homo sapiens, UniProt Q86X55); assay: Inhibition of PRMT4 (unknown origin) incubated for 15 mins followed by substrate addition measured after 60 mins by AlphaLisa method
Outline: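 Enzyme preincubated with compound for 15 min at room temperature in 1x assay buffer (final DMSO 1%), then substrate added. The reaction ran for 60 min at room temperature. AlphaLISA bead mix was then added and incubated for 60 min at room temperature in subdued light. The luminescent signal was read and IC50 derived by curve fitting.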

MRC5 = assay: Cytotoxicity against human MRC5 cells assessed as decrease in cell viability at 6.25 to 25 uM after 96 hrs by Cell-Titer Glo assay; type: cell-based; settings: mrc5, 96 h
Outline: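 Normal HUV-EC-C, MRC-5 and RCTEC cells at 37°C, 5% CO2, given compound or DMSO control for 96 h. Viability by CellTiter-Glo luminescence after 2 min shaking and 10 min at room temperature. Triplicate wells, normalised to control cells.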

U-937 = assay: Cytotoxicity against human U937 cells assessed as decrease in cell viability after 96 hrs by Cell-Titer Glo assay; type: functional, cell-based; outline: as §1
[9] = target: Protein arginine N-methyltransferase 1 (Rattus norvegicus) (UniProt Q63009); assay: Binding affinity to rat His-tagged PRMT1 (11 to 353 residues) expressed in Escherichia coli BL21(DE3) at 200 uM by 1D 1H CPMG-NMR spectroscopic method
Outline: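 Rat PRMT1 (11–353), N-His6, expressed in E. coli BL21(DE3) with 0.4 mM IPTG at 16°C. Purified by Ni affinity and Superdex200. NMR used 5 µM PRMT1 in phosphate buffer pH 7.4 (20 mM NaH2PO4, 20 mM Na2HPO4, 100 mM NaCl) in D2O. Ligand at 200 µM in 5% DMSO-d6. CPMG run with 5, 2 and 1 µM PRMT1, plus STD.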

[10] = target: DNA (cytosine-5)-methyltransferase 1 (Homo sapiens) (UniProt P26358); assay: Inhibition of DNMT1 (unknown origin) at 50 uM incubated for 15 mins followed by substrate addition measured after 60 mins by radioisotope assay
[11] = target: Histone-lysine N-methyltransferase PRDM9 (Homo sapiens) (UniProt Q9NQV7); assay: Inhibition of PRDM9 (unknown origin) at 50 uM incubated for 15 mins followed by substrate addition measured after 60 mins by AlphaLisa method; outline: as §2
[12] = target: Protein arginine N-methyltransferase 1 (Homo sapiens) (UniProt Q99873); assay: Inhibition of PRMT1 in human MV411 cells assessed as increase in SDMA levels after 48 hrs by Western blot analysis; type: cell-based
Outline: (§3)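 MV4-11 cells treated with compound for 48 h. ADMA, SDMA and H4R3me2a read by western blot. Blots blocked in 5% nonfat milk in PBST, primary antibodies overnight at 4°C, HRP anti-rabbit secondary at 1:10000 for 1 h.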

[13] = target: Histone-lysine N-methyltransferase PRDM9 (Homo sapiens) (UniProt Q9NQV7); assay: Inhibition of PRDM9 (unknown origin) at 100 uM incubated for 15 mins followed by substrate addition measured after 60 mins by AlphaLisa method; outline: as §2
[14] = target: Protein arginine N-methyltransferase 1 (Homo sapiens) (UniProt Q99873); assay: Inhibition of PRMT1 in human MV411 cells assessed as reduction in H4R3me2a levels after 48 hrs by Western blot analysis; type: cell-based; outline: as §3
KMS-11 = assay: Cytotoxicity against human KMS11 cells assessed as decrease in cell viability after 96 hrs by Cell-Titer Glo assay; type: functional, cell-based; outline: as §1
[15] = target: Histone-lysine N-methyltransferase SUV39H1 (Homo sapiens) (UniProt O43463); assay: Inhibition of SUV39H1 (unknown origin) at 50 uM incubated for 15 mins followed by substrate addition measured after 60 mins by AlphaLisa method
Outline: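 SUV39H1 AlphaLISA at 50 and 100 µM compound, 1% DMSO final. Enzyme preincubated 15 min at room temperature, substrate reaction 60 min at RT. Bead mix then added for 60 min at RT in subdued light before signal collection.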

[16] = target: DNA (cytosine-5)-methyltransferase 1 (Homo sapiens) (UniProt P26358); assay: Inhibition of DNMT1 (unknown origin) at 100 uM incubated for 15 mins followed by substrate addition measured after 60 mins by radioisotope assay

Chain of DNA (cytosine-5)-methyltransferase 1 (Homo sapiens) (P26358 whole entry): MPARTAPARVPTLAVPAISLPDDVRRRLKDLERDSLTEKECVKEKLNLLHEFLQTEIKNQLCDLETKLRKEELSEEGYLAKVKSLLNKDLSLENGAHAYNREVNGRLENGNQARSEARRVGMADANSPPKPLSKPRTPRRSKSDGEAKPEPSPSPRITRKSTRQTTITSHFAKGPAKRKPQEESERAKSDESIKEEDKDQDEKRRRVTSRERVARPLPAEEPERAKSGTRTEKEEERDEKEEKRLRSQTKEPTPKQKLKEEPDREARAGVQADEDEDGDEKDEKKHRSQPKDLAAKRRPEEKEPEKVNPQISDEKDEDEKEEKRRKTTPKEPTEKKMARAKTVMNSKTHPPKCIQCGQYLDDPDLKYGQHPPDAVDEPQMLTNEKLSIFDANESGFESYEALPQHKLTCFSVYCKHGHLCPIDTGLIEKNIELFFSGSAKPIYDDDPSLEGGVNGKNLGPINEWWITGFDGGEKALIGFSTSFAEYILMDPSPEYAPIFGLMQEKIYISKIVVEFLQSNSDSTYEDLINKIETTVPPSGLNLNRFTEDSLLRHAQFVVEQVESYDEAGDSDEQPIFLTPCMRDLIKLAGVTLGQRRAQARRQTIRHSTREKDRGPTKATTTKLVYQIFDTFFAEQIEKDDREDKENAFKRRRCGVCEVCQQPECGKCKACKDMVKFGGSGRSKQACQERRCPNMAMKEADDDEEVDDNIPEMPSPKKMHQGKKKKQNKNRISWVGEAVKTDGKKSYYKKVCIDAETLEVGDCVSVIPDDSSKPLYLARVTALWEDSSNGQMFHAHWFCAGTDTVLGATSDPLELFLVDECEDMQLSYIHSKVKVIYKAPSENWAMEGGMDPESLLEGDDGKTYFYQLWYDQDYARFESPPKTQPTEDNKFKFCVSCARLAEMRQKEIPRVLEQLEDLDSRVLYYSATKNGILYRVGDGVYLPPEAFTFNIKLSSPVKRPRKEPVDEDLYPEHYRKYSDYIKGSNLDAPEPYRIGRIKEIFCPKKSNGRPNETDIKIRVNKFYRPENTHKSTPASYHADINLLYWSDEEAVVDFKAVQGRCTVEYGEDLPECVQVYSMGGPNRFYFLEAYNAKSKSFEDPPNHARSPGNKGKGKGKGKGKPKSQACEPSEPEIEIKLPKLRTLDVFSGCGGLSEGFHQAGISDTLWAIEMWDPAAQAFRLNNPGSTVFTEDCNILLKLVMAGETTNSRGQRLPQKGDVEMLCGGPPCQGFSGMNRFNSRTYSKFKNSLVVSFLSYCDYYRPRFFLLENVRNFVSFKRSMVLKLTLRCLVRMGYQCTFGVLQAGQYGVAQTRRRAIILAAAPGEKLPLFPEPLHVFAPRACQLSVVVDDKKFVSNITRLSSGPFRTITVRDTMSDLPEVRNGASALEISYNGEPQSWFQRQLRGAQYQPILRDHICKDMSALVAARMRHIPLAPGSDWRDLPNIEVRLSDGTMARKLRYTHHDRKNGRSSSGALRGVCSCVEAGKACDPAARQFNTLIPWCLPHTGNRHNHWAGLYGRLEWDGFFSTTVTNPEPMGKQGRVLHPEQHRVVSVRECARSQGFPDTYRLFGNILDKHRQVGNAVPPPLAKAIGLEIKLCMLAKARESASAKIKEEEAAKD
Chain of Histone-lysine N-methyltransferase PRDM9 (Homo sapiens) (Q9NQV7 whole entry): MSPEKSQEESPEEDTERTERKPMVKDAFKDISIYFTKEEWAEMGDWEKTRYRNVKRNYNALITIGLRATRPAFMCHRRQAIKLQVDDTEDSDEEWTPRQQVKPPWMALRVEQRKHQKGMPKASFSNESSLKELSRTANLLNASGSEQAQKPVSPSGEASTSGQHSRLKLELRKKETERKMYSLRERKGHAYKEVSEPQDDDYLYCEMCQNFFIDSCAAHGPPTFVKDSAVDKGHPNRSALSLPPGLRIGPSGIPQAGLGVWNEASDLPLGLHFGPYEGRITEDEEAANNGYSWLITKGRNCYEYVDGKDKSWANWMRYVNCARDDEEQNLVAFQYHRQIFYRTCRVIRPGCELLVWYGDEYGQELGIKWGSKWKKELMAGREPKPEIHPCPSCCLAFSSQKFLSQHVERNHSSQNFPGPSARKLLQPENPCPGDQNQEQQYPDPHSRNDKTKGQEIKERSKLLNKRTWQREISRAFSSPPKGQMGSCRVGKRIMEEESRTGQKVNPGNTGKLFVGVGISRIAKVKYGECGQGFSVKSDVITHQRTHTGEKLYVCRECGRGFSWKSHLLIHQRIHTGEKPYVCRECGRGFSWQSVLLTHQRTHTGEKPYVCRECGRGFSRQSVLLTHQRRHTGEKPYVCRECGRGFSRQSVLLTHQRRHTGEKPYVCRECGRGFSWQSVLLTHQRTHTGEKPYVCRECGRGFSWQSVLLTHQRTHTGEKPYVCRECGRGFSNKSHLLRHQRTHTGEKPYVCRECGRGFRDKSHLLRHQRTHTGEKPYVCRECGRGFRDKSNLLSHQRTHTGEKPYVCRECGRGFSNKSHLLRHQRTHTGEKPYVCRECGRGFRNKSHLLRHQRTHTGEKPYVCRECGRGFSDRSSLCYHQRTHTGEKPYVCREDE
Chain of Protein arginine N-methyltransferase 1 (Homo sapiens) (Q99873 whole entry, looked up): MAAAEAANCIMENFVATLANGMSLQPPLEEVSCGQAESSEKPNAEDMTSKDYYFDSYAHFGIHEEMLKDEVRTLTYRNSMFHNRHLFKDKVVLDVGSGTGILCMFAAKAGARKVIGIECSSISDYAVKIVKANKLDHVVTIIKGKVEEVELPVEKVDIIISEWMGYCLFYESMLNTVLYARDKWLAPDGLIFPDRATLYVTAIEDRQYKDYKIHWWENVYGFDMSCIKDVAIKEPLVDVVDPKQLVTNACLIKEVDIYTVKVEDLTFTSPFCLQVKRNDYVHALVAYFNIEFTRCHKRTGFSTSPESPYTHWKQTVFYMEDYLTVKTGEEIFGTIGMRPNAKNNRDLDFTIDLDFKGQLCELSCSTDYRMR
Chain of Protein arginine N-methyltransferase 1 (Rattus norvegicus) (Q63009 whole entry, looked up, the tested form may be a part): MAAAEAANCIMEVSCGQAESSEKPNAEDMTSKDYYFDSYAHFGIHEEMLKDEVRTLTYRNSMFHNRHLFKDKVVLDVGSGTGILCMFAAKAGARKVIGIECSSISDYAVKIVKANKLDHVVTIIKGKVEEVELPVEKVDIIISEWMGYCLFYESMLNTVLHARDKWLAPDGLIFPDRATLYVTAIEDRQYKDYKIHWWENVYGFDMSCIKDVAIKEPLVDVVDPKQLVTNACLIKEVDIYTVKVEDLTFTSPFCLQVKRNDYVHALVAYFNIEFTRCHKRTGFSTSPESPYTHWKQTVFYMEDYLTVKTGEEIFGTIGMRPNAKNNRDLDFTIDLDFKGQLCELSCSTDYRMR
Chain of Histone-lysine N-methyltransferase SUV39H1 (Homo sapiens) (O43463 whole entry): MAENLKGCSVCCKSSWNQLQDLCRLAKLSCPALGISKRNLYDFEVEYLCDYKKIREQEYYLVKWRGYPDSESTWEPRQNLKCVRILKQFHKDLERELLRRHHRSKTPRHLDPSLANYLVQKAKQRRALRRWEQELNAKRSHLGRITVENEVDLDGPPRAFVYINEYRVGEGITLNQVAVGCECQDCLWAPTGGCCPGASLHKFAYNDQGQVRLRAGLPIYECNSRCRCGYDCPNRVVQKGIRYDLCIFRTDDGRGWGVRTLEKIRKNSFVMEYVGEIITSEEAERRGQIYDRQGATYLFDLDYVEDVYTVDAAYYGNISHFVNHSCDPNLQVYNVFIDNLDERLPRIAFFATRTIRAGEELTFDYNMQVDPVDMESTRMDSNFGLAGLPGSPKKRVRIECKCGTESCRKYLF
Chain of Protein arginine N-methyltransferase 6 (Q96LA8 whole entry, looked up): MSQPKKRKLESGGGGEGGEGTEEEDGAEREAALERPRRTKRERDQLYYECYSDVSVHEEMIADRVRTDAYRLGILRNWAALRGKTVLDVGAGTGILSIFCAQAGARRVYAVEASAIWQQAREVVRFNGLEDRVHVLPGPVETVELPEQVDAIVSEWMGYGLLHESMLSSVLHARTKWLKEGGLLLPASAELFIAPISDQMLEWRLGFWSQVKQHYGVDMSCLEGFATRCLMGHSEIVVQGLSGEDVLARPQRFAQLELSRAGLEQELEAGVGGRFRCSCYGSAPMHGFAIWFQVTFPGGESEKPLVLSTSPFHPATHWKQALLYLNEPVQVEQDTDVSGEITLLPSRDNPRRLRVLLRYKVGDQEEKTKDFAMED
Chain of N-lysine methyltransferase SMYD2 (Homo sapiens) (Q9NRG4 whole entry): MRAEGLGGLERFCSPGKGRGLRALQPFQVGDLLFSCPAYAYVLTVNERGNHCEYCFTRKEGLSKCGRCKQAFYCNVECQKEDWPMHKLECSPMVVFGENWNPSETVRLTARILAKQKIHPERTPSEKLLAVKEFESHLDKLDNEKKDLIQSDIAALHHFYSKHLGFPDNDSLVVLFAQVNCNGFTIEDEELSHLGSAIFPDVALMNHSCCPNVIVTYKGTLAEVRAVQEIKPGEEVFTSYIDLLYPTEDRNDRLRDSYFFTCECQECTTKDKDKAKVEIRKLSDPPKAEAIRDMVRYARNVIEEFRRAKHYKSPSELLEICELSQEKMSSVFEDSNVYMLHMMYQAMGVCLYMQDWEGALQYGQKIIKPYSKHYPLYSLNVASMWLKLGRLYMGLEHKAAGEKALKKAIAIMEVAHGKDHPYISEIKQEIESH

inhibition [1]: Active | IC50 (MV4-11 [2]): 3.21 µM | inhibition [5]: Dose-dependent effect | inhibition [6]: Active | inhibition [7]: Active | IC50 [8]: 63 nM | Activity [9]: Active | inhibition [10]: Active | inhibition [11]: Active | inhibition [12]: Dose-dependent effect | inhibition [13]: Active | inhibition [14]: Dose-dependent effect | inhibition [15]: Active | inhibition [16]: Active
SMILES: CN(CCN)Cc1ccccc1Sc1ccccc1Cl
Activity (MV4-11 [3]): Dose-dependent effect | Activity (MV4-11 [4]): Active | Activity (MRC5): Non-Toxic | Activity (U-937): Dose-dependent effect | Activity (KMS-11): Dose-dependent effect
